Source: ChEMBL document CHEMBL4368920, “Discovery of 2,4-diamino-5-cyanopyrimidine derivatives as protein kinase C theta inhibitors with mitigated time-dependent drug-drug interactions” (Bioorg Med Chem, 2019)
≈ marks a conversion by molar mass, not a printed value.

Experiments:
[1] = target: T1, Protein kinase C theta type (Homo sapiens, UniProt Q04759); assay: Inhibition of PKCtheta in human Jurkat cells assessed as reduction in IL2 production after 14 hrs by luciferase reporter gene assay; format: cell-based
T1 sequence (Q04759 whole entry): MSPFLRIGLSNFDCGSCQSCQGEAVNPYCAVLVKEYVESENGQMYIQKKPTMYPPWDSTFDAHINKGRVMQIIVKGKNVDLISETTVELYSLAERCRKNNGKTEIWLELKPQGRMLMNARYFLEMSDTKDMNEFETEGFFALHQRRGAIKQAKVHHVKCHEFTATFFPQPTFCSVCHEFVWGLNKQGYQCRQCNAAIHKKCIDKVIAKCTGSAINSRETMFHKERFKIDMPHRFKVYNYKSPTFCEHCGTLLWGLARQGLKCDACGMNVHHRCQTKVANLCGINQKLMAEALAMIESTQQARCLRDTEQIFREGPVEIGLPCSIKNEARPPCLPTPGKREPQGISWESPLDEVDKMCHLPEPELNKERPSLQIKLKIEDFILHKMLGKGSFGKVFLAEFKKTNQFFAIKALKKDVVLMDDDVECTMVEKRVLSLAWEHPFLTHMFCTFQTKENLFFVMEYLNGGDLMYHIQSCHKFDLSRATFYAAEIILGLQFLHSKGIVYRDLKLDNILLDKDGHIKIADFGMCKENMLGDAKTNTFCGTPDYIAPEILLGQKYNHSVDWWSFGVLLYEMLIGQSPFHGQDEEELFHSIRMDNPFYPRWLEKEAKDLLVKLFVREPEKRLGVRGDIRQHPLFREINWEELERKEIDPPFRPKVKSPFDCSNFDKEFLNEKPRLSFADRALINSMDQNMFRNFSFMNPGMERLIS
Method in brief: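 Jurkat cells transiently transfected with a pGL3-IL2 promoter firefly luciferase plasmid. Stimulated with anti-CD3 plus anti-CD28 antibodies in the presence of compound for 14 h, then luciferase substrate added. IC50 from duplicates in one experiment.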

[2] = Aqueous solubility of the compound at pH 6.8 at 130 uM after 20 hrs by HPLC analysis; format: physicochemical; conditions: aqueous solution
Method in brief: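 DMSO stock diluted to 130 μM with pH 6.8 aqueous buffer. Incubated 20 h at 25 °C, precipitate removed by filtration, filtrate concentration measured by HPLC.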

CYP3A4 = CYP3A4 (Homo sapiens, UniProt P08684); assay: Time-dependent inhibition of CYP3A4 in human liver microsomes assessed as residual activity at 5 uM using midazolam as substrate preincubated for 30 mins followed by substrate addition and measured after 20 mins in presence of NADPH by LC-MS/MS analysis relative to control; format: ADME; conditions: probe midazolam, read-out: Activity
CYP3A4, sequence (P08684 whole entry): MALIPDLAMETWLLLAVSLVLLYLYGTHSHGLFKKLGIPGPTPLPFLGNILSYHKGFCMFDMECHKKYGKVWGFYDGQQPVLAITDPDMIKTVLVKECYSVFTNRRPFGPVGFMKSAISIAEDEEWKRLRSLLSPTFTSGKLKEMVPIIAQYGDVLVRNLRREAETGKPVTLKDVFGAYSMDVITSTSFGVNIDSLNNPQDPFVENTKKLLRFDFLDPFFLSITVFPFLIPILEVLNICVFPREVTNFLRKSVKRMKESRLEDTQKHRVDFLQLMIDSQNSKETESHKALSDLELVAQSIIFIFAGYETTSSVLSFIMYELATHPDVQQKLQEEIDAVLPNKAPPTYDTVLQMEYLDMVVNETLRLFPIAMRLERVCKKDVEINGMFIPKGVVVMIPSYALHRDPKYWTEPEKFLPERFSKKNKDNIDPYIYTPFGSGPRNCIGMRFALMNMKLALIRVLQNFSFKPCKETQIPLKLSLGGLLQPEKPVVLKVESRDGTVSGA
Method in brief: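 Human liver microsomes at 0.1 mg/mL in 100 mM potassium sodium phosphate (pH 7.4) with 1 mM NADPH and 0.1 mM EDTA, compound at 5 μM. Midazolam added either with no preincubation or after 30 min preincubation at 37 °C. Reaction run 20 min at 37 °C and stopped with acetonitrile. Residual activity is 30-min activity as a percentage of 0-min activity.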

[3] = target: T1, Protein kinase C theta type; assay: Inhibition of recombinant human full length PKCtheta using biotin-labelled STK substrate-1 as substrate after 60 mins by fluorescence assay
Rattus norvegicus = assay: Immunosuppressive activity in Lewis rat transplanted with ACI rat cardiac tissue assessed as reduction in graft rejection by measuring mean survival days at 1 mg/kg, po administered for 14 consecutive days co-treated with tacrolimus (reference value: 7 days); format: functional
Method in brief: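 ACI donor hearts into Lewis recipients, abdominal vascularized heterotopic transplant under aseptic conditions; pentobarbital 40 mg/kg i.p. anaesthesia. Agent in propylene glycol, given orally with tacrolimus (0.02 mg/kg) for 14 consecutive days starting on operation day. Graft survival recorded per animal and median survival time reported (n = 9).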

[4] = Elimination half life in Sprague-Dawley rat at 1 mg/kg, iv by LC-MS/MS analysis; format: ADME, organism-based; conditions: in vivo, read-out: beta t1/2 (converted)
Method in brief: (§1)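 Female SD rats, 1 mg/kg given as a single i.v. or oral dose in DMF/propylene glycol/1N HCl/saline (25/25/0.2/49.8). Blood sampled at multiple times up to 24 h. Unchanged compound in plasma measured by LC-MS/MS. Parameters derived by noncompartmental analysis. F taken as the AUC ratio of oral to i.v. dosing. Each value is the mean of three animals.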

[5] = Cmax in Sprague-Dawley rat at 1 mg/kg, po by LC-MS/MS analysis; format: ADME, organism-based; set-up: dose 1 mg/kg, route oral; conditions: in vivo; method in brief: as §1
[6] = Oral bioavailability in Sprague-Dawley rat at 1 mg/kg by LC-MS/MS analysis; format: ADME, organism-based; conditions: in vivo; method in brief: as §1
[7] = Total clearance in Sprague-Dawley rat at 1 mg/kg, iv by LC-MS/MS analysis; format: ADME, organism-based; conditions: in vivo; method in brief: as §1
[8] = Volume of distribution at steady state in Sprague-Dawley rat at 1 mg/kg, iv by LC-MS/MS analysis; format: ADME, organism-based; conditions: in vivo, read-out: Vdss; method in brief: as §1
[9] = AUC (0 to 24 hrs) in Sprague-Dawley rat at 1 mg/kg, po by LC-MS/MS analysis; format: ADME, organism-based; set-up: time < 24 hr, dose 1 mg/kg, route oral; conditions: in vivo; method in brief: as §1
[10] = AUC (0 to 24 hrs) in Sprague-Dawley rat at 1 mg/kg, iv by LC-MS/MS analysis; format: ADME, organism-based; set-up: time < 24 hr, dose 1 mg/kg, route intravenous; conditions: in vivo; method in brief: as §1
[11] = Tmax in Sprague-Dawley rat at 1 mg/kg, po by LC-MS/MS analysis; format: ADME, organism-based; conditions: in vivo; method in brief: as §1

With `CC(C)Oc1ncccc1CNc1ncc(C#N)c(NCC23CC4CC(C2)C(NC[C@H]2CC[C@H](O)CC2)C(C4)C3)n1` (stereo not given in full) the IC50 [1] was 18 nM, the solubility at 20 h, 130 µM [2] was > 100 µM and the activity at 20 min, 5 µM (CYP3A4) was 87%. It also gave an IC50 [3] of 0.59 nM.

With `COc1ncccc1CNc1ncc(C#N)c(NCC23CC4CC(C2)C(NC[C@H]2CC[C@H](O)CC2)C(C4)C3)n1` (stereo not given in full) the IC50 [1] was 43 nM, the solubility at 20 h, 130 µM [2] was > 50 µM and the activity at 20 min, 5 µM (CYP3A4) was 94%. The IC50 [3] was 1.9 nM.

In the case of `COc1nnccc1CNc1ncc(C#N)c(NCC23CC4CC(C2)C(NC[C@H]2CC[C@H](O)CC2)C(C4)C3)n1` (stereo not given in full), the solubility at 20 h, 130 µM [2] is reported as > 100 µM and the IC50 [3] is reported as > 100 nM.

With `CC(C)NC1C2CC3CC1CC(CNc1nc(NCc4ccccc4OC(F)(F)F)ncc1C#N)(C3)C2` (stereo not given) the activity at 20 min, 5 µM (CYP3A4) was 29% and the IC50 [3] was < 1 nM.

With `N#Cc1cnc(NCc2ccccc2Cl)nc1NCC12CC3CC(C1)C(NC[C@H]1CC[C@H](O)CC1)C(C3)C2` (stereo not given in full) the IC50 [1] was 22 nM, the solubility at 20 h, 130 µM [2] was 1.1 µM (≈ 0.589 µg/mL) and the activity at 20 min, 5 µM (CYP3A4) was 77%. For the same compound, the IC50 [3] was 1.4 nM.

With `CSc1ccccc1CNc1ncc(C#N)c(NCC23CC4CC(C2)C(NC[C@H]2CC[C@H](O)CC2)C(C4)C3)n1` (stereo not given in full) the IC50 [1] was 16 nM, the solubility at 20 h, 130 µM [2] was 45 µM (≈ 24.6 µg/mL) and the activity at 20 min, 5 µM (CYP3A4) was 92%. It also gave an IC50 [3] of 0.94 nM.

In the case of `CCSc1ncccc1CNc1ncc(C#N)c(NCC23CC4CC(C2)C(NC[C@H]2CC[C@H](O)CC2)C(C4)C3)n1` (stereo not given in full), the IC50 [1] is reported as < 3 nM, the solubility at 20 h, 130 µM [2] is reported as 16 µM (≈ 8.99 µg/mL) and the activity at 20 min, 5 µM (CYP3A4) is reported as 80%. It also gave an IC50 [3] of 0.46 nM.

For `N#Cc1cnc(NCc2ccccc2OC(F)(F)F)nc1NCC12CC3CC(C1)C(NCCO)C(C3)C2` (stereo not given), the activity at 20 min, 5 µM (CYP3A4) was 36% and the IC50 [3] was 0.7 nM.

With `N#Cc1cnc(NCc2ccccc2OC(F)(F)F)nc1NCC12CC3CC(C1)C(N[C@H]1CC[C@@H](O)CC1)C(C3)C2` (stereo not given in full) the activity at 20 min, 5 µM (CYP3A4) was 43% and the IC50 [3] was 0.66 nM.

Compound `N#Cc1cnc(NCc2ccccc2OC(F)(F)F)nc1NCC12CC3CC(C1)C(N[C@H]1CC[C@H](O)CC1)C(C3)C2` (stereo not given in full) has an activity at 20 min, 5 µM (CYP3A4) of 64% and an IC50 [3] of 0.38 nM.

With `N#Cc1cnc(NCc2ccccc2OC(F)(F)F)nc1NCC12CC3CC(C1)C(NC1CCOCC1)C(C3)C2` (stereo not given) the activity at 20 min, 5 µM (CYP3A4) was 41% and the IC50 [3] was < 1 nM.

For `CC(C)Sc1ncccc1CNc1ncc(C#N)c(NCC23CC4CC(C2)C(NC[C@H]2CC[C@H](O)CC2)C(C4)C3)n1` (stereo not given in full), the IC50 [1] was 3 nM, the solubility at 20 h, 130 µM [2] was < 1 µM and the activity at 20 min, 5 µM (CYP3A4) was 66%. For the same compound, the IC50 [3] was 0.23 nM.

Work on `CSc1ncccc1CNc1ncc(C#N)c(NCC23CC4CC(C2)C(NC[C@H]2CC[C@H](O)CC2)C(C4)C3)n1` (stereo not given in full) yielded an MSD (Rattus norvegicus) of 20 days, a half-life [4] of 3.97 h and a Cmax [5] of 12.4 ng/mL. It also gave an IC50 [1] of 10 nM, a bioavailability [6] of 58.3% and a clearance [7] of 66.7 mL/min/kg. The solubility at 20 h, 130 µM [2] was > 50 µM, the activity at 20 min, 5 µM (CYP3A4) was 98% and the Vd [8] was 12.9 L/kg. For the same compound, the AUC(0-t) at 24 h [9] was 145 ng·h/mL, the IC50 [3] was 0.44 nM and the AUC(0-t) at 24 h [10] was 248 ng·h/mL. For the same compound, the Tmax [11] was 3.33 h.

Compound `N#Cc1cnc(NCc2ccccc2OC(F)(F)F)nc1NCC12CC3CC(C1)C(N[C@H]1CC[C@H](N)CC1)C(C3)C2` (stereo not given in full) has an activity at 20 min, 5 µM (CYP3A4) of 59% and an IC50 [3] of 0.1 nM.

In the case of `N#Cc1cnc(NCc2ccccc2OC(F)(F)F)nc1NCC12CC3CC(C1)C(NC[C@H]1CC[C@H](O)CC1)C(C3)C2` (stereo not given in full), the IC50 [1] is reported as 11 nM, the solubility at 20 h, 130 µM [2] is reported as < 1 µM and the activity at 20 min, 5 µM (CYP3A4) is reported as 70%. For the same compound, the IC50 [3] was 0.42 nM.

In the case of `CS(=O)(=O)c1ncccc1CNc1ncc(C#N)c(NCC23CC4CC(C2)C(NC[C@H]2CC[C@H](O)CC2)C(C4)C3)n1` (stereo not given in full), the IC50 [1] is reported as 140 nM and the solubility at 20 h, 130 µM [2] is reported as > 100 µM.

For `N#Cc1cnc(NCc2ccccc2OC(F)(F)F)nc1NCC12CC3CC(C1)C(NC1CCCCC1)C(C3)C2` (stereo not given), the activity at 20 min, 5 µM (CYP3A4) was 43% and the IC50 [3] was 1.9 nM.

For `C[S+]([O-])c1ncccc1CNc1ncc(C#N)c(NCC23CC4CC(C2)C(NC[C@H]2CC[C@H](O)CC2)C(C4)C3)n1` (stereo not given in full), the IC50 [1] was 170 nM, the solubility at 20 h, 130 µM [2] was > 100 µM and the IC50 [3] was 32 nM.

With `N#Cc1cnc(NCc2ccccc2C(F)(F)F)nc1NCC12CC3CC(C1)C(NC[C@H]1CC[C@H](O)CC1)C(C3)C2` (stereo not given in full) the IC50 [1] was 17 nM, the activity at 20 min, 5 µM (CYP3A4) was 63% and the IC50 [3] was 0.57 nM.
